Activity calls are given as the source filed them. The calls are words filed in the database; no cut-off is given here.
Columns and labels:
B16-F10 = experiment: Antimigratory activity against mouse B16F10 cells at 6.25 to 12.5 uM after 12 hrs by wound healing assay
K562 = experiment: Antiproliferative activity against human K562 cells after 48 hrs by MTT assay; assay type: functional, cell-based; details: K562, 48 h
Summary of the method: (§1)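 Cells were seeded at 8×10^3 per well in RPMI-1640 with 10% heat-inactivated FBS. They were treated for 48 h at 37 °C, 5% CO2 with 20, 200, 400 or 1000 μM analogue, or DMSO vehicle. MTT (5 mg/mL solution) was added for 4 h, and absorbance was read at 570 nm. Viability was taken relative to vehicle control, as means ± SD of three independent experiments.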

HCCLM3 = experiment: Antimigratory activity against human HCCLM3 cells at 50 uM after 48 hrs by wound healing assay; assay type: functional, cell-based
Summary of the method: (§2)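 Near-confluent monolayers (1.5×10^5 cells per well, RPMI-1640 with 10% FBS) were scratched with a pipette tip and washed twice with serum-free medium. They were then exposed for 48 h to analogue in fresh FBS-containing medium, with DMSO medium as control. Wounds were photographed, and migration was expressed as % of 0 h (wound width at endpoint/width at 0 h). Done in triplicate.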

B16 = experiment: Antimigratory activity against mouse B16 cells at 6.25 to 12.5 uM after 48 hrs by wound healing assay; assay type: functional, cell-based
Summary of the method: as §2

HCT-116 = experiment: Antiproliferative activity against human HCT116 cells after 48 hrs by MTT assay; assay type: functional, cell-based; details: HCT-116, 48 h
Summary of the method: as §1

IC50 (K562)	IC50 (HCT-116)	Compound	Activity (B16-F10)	Activity (HCCLM3)	Activity (B16)
148 µM	182 µM	CCCCCCCCCCCCC/C=C/[C@@H](O)[C@@H](N)CO[C@H]1O[C@H](CO[C@]2(C(=O)O)C[C@H](O)[C@@H](NC(C)=O)[C@H]([C@H](O)[C@H](O)CO)O2)[C@@H](O)[C@H](O)[C@@H]1O	Active	Active	Active
160 µM	64.2 µM	CCCCCCCCCCCCC/C=C/[C@@H](O)[C@H](CO[C@H]1O[C@H](CO[C@]2(C(=O)O)C[C@H](O)[C@@H](NC(C)=O)[C@H]([C@H](O)[C@H](O)CO)O2)[C@@H](O)[C@H](O)[C@@H]1O)NC(=O)CCCCCCCCCCCCCCCCC	Active	inactive	Active
206 µM	130 µM	CCCCCCCCCCCCC/C=C/[C@@H](O)[C@@H](N)CO[C@@H]1O[C@H](CO[C@]2(C(=O)O)C[C@H](O)[C@@H](NC(C)=O)[C@H]([C@H](O)[C@H](O)CO)O2)[C@H](O)[C@H](O)[C@H]1O	Active	Active	Active
396 µM	86.2 µM	CCCCCCCCCCCCC/C=C/[C@@H](O)[C@H](CO[C@@H]1O[C@H](CO[C@]2(C(=O)O)C[C@H](O)[C@@H](NC(C)=O)[C@H]([C@H](O)[C@H](O)CO)O2)[C@H](O)[C@H](O)[C@H]1O)NC(=O)CCCCCCCCCCCCCCCCC	Active	inactive	Active
